# Active and inactive are the calls of the source. The rule behind the calls is not given here.
# Key:
# Staphylococcus aureus = assay: Antibacterial activity against Staphylococcus aureus ATCC 25923 assessed as inhibition of bacterial growth by standard broth microdilution method; assay type: functional
# In short: (§1)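 Broth microdilution in 96-well plates. Overnight culture (5 μl) moved into 5 ml fresh medium and grown to log phase, then diluted to 2 × 10^6 CFU ml−1. Each well received 100 μl cell suspension plus 100 μl of compound at various concentrations (200 μl final). Read-out was MIC. Run three times.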
# Escherichia coli = assay: Antibacterial activity against Escherichia coli ATCC 25922 assessed as inhibition of bacterial growth by standard broth microdilution method; assay type: functional; in short: as §1
# Pseudomonas aeruginosa [1] = assay: Antibacterial activity against Pseudomonas aeruginosa ATCC 27853 assessed as inhibition of bacterial growth by standard broth microdilution method; assay type: functional; in short: as §1
# Salmonella [2] = assay: Antibacterial activity against Salmonella ATCC 12022 assessed as inhibition of bacterial growth by standard broth microdilution method; assay type: functional; in short: as §1
# Pseudomonas aeruginosa [3] = assay: Antibacterial activity against Pseudomonas aeruginosa ATCC 27853 assessed as reduction in living bacterial cell counts at 1X to 4XMIC measured within 2 hrs by time-kill assay; assay type: functional, organism-based
# Salmonella [4] = assay: Bacteriostatic activity against Salmonella ATCC 12022 at 1X to 4XMIC measured after 2 to 24 hrs by time-kill assay; assay type: functional, organism-based; settings: time 2-24 hrs
# Pseudomonas aeruginosa [5] = assay: Antibacterial activity against Pseudomonas aeruginosa ATCC 27853 assessed as inhibition of bacterial growth at 0.5XMIC measured for 24 hrs by time-kill assay; assay type: functional, organism-based
# Pseudomonas aeruginosa [6] = assay: Bacteriostatic activity against Pseudomonas aeruginosa ATCC 27853 at 1X to 4XMIC measured after 2 to 24 hrs by time-kill assay; assay type: functional, organism-based; settings: time 2-24 hrs
# Salmonella [7] = assay: Antibacterial activity against Salmonella ATCC 12022 assessed as reduction in living bacterial cell counts at 1X to 4XMIC measured within 2 hrs by time-kill assay; assay type: functional, organism-based
# Salmonella [8] = assay: Antibacterial activity against Salmonella ATCC 12022 assessed as inhibition of bacterial growth at 0.5XMIC measured for 24 hrs by time-kill assay; assay type: functional, organism-based
Compound,MIC (Staphylococcus aureus),MIC (Escherichia coli),MIC (Pseudomonas aeruginosa [1]),MIC (Salmonella [2]),Activity (Pseudomonas aeruginosa [3]),Activity (Salmonella [4]),Activity (Pseudomonas aeruginosa [5]),Activity (Pseudomonas aeruginosa [6]),Activity (Salmonella [7]),Activity (Salmonella [8])
CCC1CCc2c(sc(NC(=O)c3ccccc3)c2C(=O)O)C1 (stereo unspecified),11.8 µM,1.49 µM,0.73 µM,0.73 µM,–,–,–,–,–,–
CC1CCc2c(sc(NC(=O)c3cc(Cl)ccc3F)c2C(=O)O)C1 (stereo unspecified),2.66 µM,1.33 µM,1 µM,1.33 µM,–,–,–,–,–,–
CCC1CCc2c(sc(NC(=O)c3ccc(Cl)cc3)c2C(=O)O)C1 (stereo unspecified),3.44 µM,3.44 µM,3.44 µM,1.72 µM,–,–,–,–,–,–
O=C(O)c1cn(C2CC2)c2cc(N3CCNCC3)c(F)cc2c1=O [CIPROFLOXACIN],–,1.27 µM,10.1 µM,2.54 µM,–,–,–,–,–,–
CC1CCc2c(sc(NC(=O)c3ccc(F)cc3)c2C(=O)O)C1 (stereo unspecified),1.47 µM,1.47 µM,0.72 µM,1.47 µM,–,–,–,–,–,–
O=C(Nc1sc2c(c1C(=O)O)CCCC2)c1ccc(Cl)cc1,1.46 µM,1.46 µM,1.46 µM,1.46 µM,–,–,–,–,–,–
GENTAMICIN,1.27 µM,–,–,–,–,–,–,–,–,–
CC1CCc2c(sc(NC(=O)c3ccccc3)c2C(=O)O)C1 (stereo unspecified),99.2 µM,1.56 µM,1.56 µM,1.56 µM,–,–,–,–,–,–
COc1ccc(C(=O)Nc2sc3c(c2C(=O)O)CCC(C)C3)cc1 (stereo unspecified),1.42 µM,1.42 µM,45.3 µM,90.6 µM,–,–,–,–,–,–
CCC1CCc2c(sc(NC(=O)c3ccc(C)cc3C)c2C(=O)O)C1 (stereo unspecified),3.5 µM,3.5 µM,1.75 µM,1.75 µM,–,–,–,–,–,–
CC1CCc2c(sc(NC(=O)c3c(F)cccc3F)c2C(=O)O)C1 (stereo unspecified),1.4 µM,11.1 µM,1.4 µM,1.4 µM,–,–,–,–,–,–
CCC1CCc2c(sc(NC(=O)c3ccc(F)cc3F)c2C(=O)O)C1 (stereo unspecified),3.42 µM,1.71 µM,1.71 µM,1.71 µM,–,–,–,–,–,–
CC1CCc2c(sc(NC(=O)c3ccc(F)cc3F)c2C(=O)O)C1 (stereo unspecified),1.4 µM,22.2 µM,11.1 µM,11.1 µM,–,–,–,–,–,–
CC1CCc2c(sc(NC(=O)c3ccccc3I)c2C(=O)O)C1 (stereo unspecified),1.11 µM,1.11 µM,1 µM,0.54 µM,Active,Active,inactive,Active,Active,inactive
CCC1CCc2c(sc(NC(=O)c3cc([N+](=O)[O-])cc([N+](=O)[O-])c3)c2C(=O)O)C1 (stereo unspecified),2.98 µM,1.49 µM,1.49 µM,1.49 µM,–,–,–,–,–,–
CCC1CCc2c(sc(NC(=O)c3ccc(F)cc3)c2C(=O)O)C1 (stereo unspecified),1.8 µM,1.8 µM,7.19 µM,7.19 µM,–,–,–,–,–,–
CCC1CCc2c(sc(NC(=O)c3ccc([N+](=O)[O-])cc3)c2C(=O)O)C1 (stereo unspecified),6.68 µM,6.68 µM,1.67 µM,1.67 µM,–,–,–,–,–,–
Cc1ccc(C(=O)Nc2sc3c(c2C(=O)O)CCC(C)C3)c(C)c1 (stereo unspecified),1.43 µM,5.69 µM,1.43 µM,1.43 µM,–,–,–,–,–,–
CCC1CCc2c(sc(NC(=O)c3ccccc3Cl)c2C(=O)O)C1 (stereo unspecified),1.72 µM,1.72 µM,1.72 µM,1.72 µM,–,–,–,–,–,–
CCC1CCc2c(sc(NC(=O)c3cccc([N+](=O)[O-])c3F)c2C(=O)O)C1 (stereo unspecified),1.25 µM,19.9 µM,0.61 µM,19.9 µM,–,–,–,–,–,–
Cc1c(C(=O)Nc2sc3c(c2C(=O)O)CCC(C)C3)cccc1[N+](=O)[O-] (stereo unspecified),83.6 µM,0.64 µM,1.31 µM,1.31 µM,–,–,–,–,–,–

# Source: ChEMBL document CHEMBL5230163, “Design, synthesis and antibacterial evaluation of a novel class of tetrahydrobenzothiophene derivatives” (2023)
